Source: ChEMBL document CHEMBL4024779, “Novel Terminal Bipheny-Based Diapophytoene Desaturases (CrtN) Inhibitors as Anti-MRSA/VISR/LRSA Agents with Reduced hERG Activity” (J Med Chem, 2018)
Calls of active or inactive are those of the source. The calls are words filed in the database; no cut-off is given here.

Columns and labels:
Staphylococcus aureus [1] = experiment: In vivo anti-virulence activity against methicillin-resistant Staphylococcus aureus XN108 infected in BALB/c mouse model assessed as reduction in bacterial load in heart at 0.1 mg bid for 3.5 days administered intraperitoneally 6 hrs post infection by serial dilution method relative to vancomycin; assay type: functional, organism-based
How it was run: (§1)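 Mice infected retro-orbitally with S. aureus NF65Y (3.5 × 10^8 CFU) or XN108 (2.1 × 10^8 CFU). Test compound given i.p. b.i.d. starting 6 h post-infection. […] Log10 CFU per kidney and heart counted. Two-tailed Mann−Whitney test.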

[2] = Inhibition of CrtN in methicillin-resistant Staphylococcus aureus NF65Y assessed as reduction in staphyloxanthin levels after 48 hrs by spectrophotometric method-based pigment inhibition assay
Staphylococcus aureus [3] = experiment: In vivo anti-virulence activity against methicillin-resistant Staphylococcus aureus XN108 infected in BALB/c mouse model assessed as reduction in bacterial load in kidney at 0.1 mg bid for 3.5 days administered intraperitoneally 6 hrs post infection by serial dilution method relative to vancomycin; assay type: functional, organism-based; how it was run: as §1
[4] = AUC (0 to 24 hrs) in Sprague-Dawley rat at 10 mg/kg, po administered as single dose by LC-MS/MS analysis; assay type: ADME, organism-based; design: time < 24 hr, dose 10 mg/kg, route oral; details: in vivo
Staphylococcus aureus [5] = experiment: Chemo-sensitization activity in non-pigmented Staphylococcus aureus Newman assessed as increase in H2O2-induced bacterial death by measuring survival rate at 1 uM pre-incubated for 24 hrs followed by H2O2 addition measured after 30 mins by serial dilution method (reference value: 33.3%); assay type: functional
How it was run: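 S. aureus Newman was pre-incubated with 1 µM compound, with N-acetylcysteine as antioxidant control, or mock-treated. Cells were then exposed to 1.5% H2O2. Percent bacterial survival was compared with the mock-treated culture.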

[6] = Half life in Sprague-Dawley rat at 10 mg/kg, ip administered as single dose by LC-MS/MS analysis; assay type: ADME, organism-based; details: in vivo
[7] = Cmax in Sprague-Dawley rat at 10 mg/kg, ip administered as single dose by LC-MS/MS analysis; assay type: ADME, organism-based; design: dose 10 mg/kg, route intraperitoneal; details: in vivo
[8] = Aqueous solubility of compound after 24 hrs by HPLC method; assay type: physicochemical
Staphylococcus aureus [9] = experiment: In vivo anti-virulence activity against methicillin-resistant Staphylococcus aureus LRSA56 infected in BALB/c mouse model assessed as reduction in bacterial load in kidney at 0.1 mg bid for 3.5 days administered intraperitoneally 6 hrs post infection by serial dilution method relative to control; assay type: functional; design: scale not given: the % may be the effect or the level left
How it was run: (§2)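 Mice were infected by retro-orbital injection with LRSA56 (5.0 × 10^7 CFU) or LRSA202 (7.0 × 10^7 CFU). Compound was given intraperitoneally 6 h after infection. […] Log10 CFU was counted in kidneys and hearts, with groups compared by two-tailed Mann-Whitney test.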

[10] = Half life in mouse at 10 mg/kg, po administered as single dose by LC-MS/MS analysis; assay type: ADME, organism-based; details: in vivo
Staphylococcus aureus [11] = experiment: In vivo anti-virulence activity against Staphylococcus aureus Newman infected in BALB/c mouse model assessed as reduction in bacterial load in kidneys at 0.4 mg bid for 4.5 days administered intraperitoneally 24 hrs prior to infection by serial dilution method; assay type: functional, organism-based
How it was run: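 Mice (n=10 per group) got 2.3 × 10^7 CFU S. aureus Newman by retro-orbital injection. Compound was given intraperitoneally b.i.d., either 24 h before infection (4.5 d) or 6 h after infection (3.5 d). Mice were sacrificed after 4.5 d and CFU counted in kidneys and hearts. Groups were compared by two-tailed Mann-Whitney test.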

Staphylococcus aureus [12] = experiment: In vivo anti-virulence activity against methicillin-resistant Staphylococcus aureus NRS271 infected in BALB/c mouse model assessed as reduction in bacterial load in kidneys at 0.4 mg bid for 3.5 days administered intraperitoneally 6 hrs post infection by serial dilution method; assay type: functional; design: scale not given: the % may be the effect or the level left
How it was run: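 Mice (n=10 per group) infected retro-orbitally with S. aureus Mu50 (1.1 × 10^9 or 1.3 × 10^9 CFU) or NRS271 (2.3 × 10^8 CFU). Compound given i.p. b.i.d., either 6 h after infection for 3.5 d or 24 h before infection for 4.5 d. Mice killed after 4.5 d; log10 CFU per organ counted in kidneys and hearts. Two-tailed Mann−Whitney test.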

Staphylococcus aureus [13] = experiment: In vivo anti-virulence activity against methicillin-resistant Staphylococcus aureus LRSA56 infected in BALB/c mouse model assessed as reduction in bacterial load in kidney at 0.1 mg bid for 3.5 days administered intraperitoneally 6 hrs post infection by serial dilution method relative to linezolid; assay type: functional; design: scale not given: the % may be the effect or the level left; how it was run: as §2
[14] = Inhibition of CrtN in methicillin-resistant Staphylococcus aureus NRS70 assessed as reduction in staphyloxanthin levels after 48 hrs by spectrophotometric method-based pigment inhibition assay
Staphylococcus aureus [15] = experiment: In vivo anti-virulence activity against Staphylococcus aureus Newman infected in BALB/c mouse model assessed as reduction in bacterial load in heart at 0.1 mg bid for 3.5 days administered orally 6 hrs post infection by serial dilution method relative to control; assay type: functional, organism-based
How it was run: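 Mice got 3.1 × 10^7 CFU S. aureus Newman by retro-orbital injection. Oral compound was given b.i.d. for 3.5 d, starting 6 h after infection. […] Log10 CFU was counted per kidney and per heart.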

Staphylococcus aureus [16] = experiment: In vivo anti-virulence activity against methicillin-resistant Staphylococcus aureus Mu50 infected in BALB/c mouse model assessed as reduction in bacterial load in heart at 0.1 mg bid for 4.5 days administered intraperitoneally 24 hrs prior to infection by serial dilution method; assay type: functional; design: scale not given: the % may be the effect or the level left
How it was run: (§3)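 Mice were challenged with 1.3 × 10^9 CFU Mu50. Compound was given intraperitoneally, either 24 h before or 6 h after infection. Log10 CFU was counted in kidneys and hearts.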

Staphylococcus aureus [17] = experiment: In vivo anti-virulence activity against methicillin-resistant Staphylococcus aureus Mu50 infected in BALB/c mouse model assessed as reduction in bacterial load in heart at 0.05 mg bid for 3.5 days administered intraperitoneally 6 hrs post infection by serial dilution method; assay type: functional; design: scale not given: the % may be the effect or the level left; how it was run: as §3
[18] = Tmax in mouse at 10 mg/kg, po administered as single dose by LC-MS/MS analysis; assay type: ADME, organism-based; details: in vivo
Liver = experiment: In-vitro intrinsic clearance in human liver microsomes at 2 uM after 60 mins in presence of NADPH by LC-MS/MS method; assay type: ADME, microsome; details: 1 h
Staphylococcus aureus [19] = experiment: In vivo anti-virulence activity against methicillin-resistant Staphylococcus aureus NF65Y infected in BALB/c mouse model assessed as reduction in bacterial load in heart at 0.1 mg bid for 3.5 days administered intraperitoneally 6 hrs post infection by serial dilution method relative to vancomycin; assay type: functional, organism-based; how it was run: as §1
[20] = AUC (0 to 24 hrs) in mouse at 2 mg/kg, iv administered as single dose by LC-MS/MS analysis; assay type: ADME, organism-based; design: dose 2 mg/kg, time < 24 hr, route intravenous; details: in vivo
[21] = Oral bioavailability in Sprague-Dawley rat at 10 mg/kg administered as single dose by LC-MS/MS analysis; assay type: ADME, organism-based; details: in vivo
Rattus norvegicus = experiment: Toxicity in Sprague-Dawley rat at 60 to 1000 mg/kg, po administered as single dose assessed as changes in body weight measured during 2 weeks post administration; assay type: organism-based; details: in vivo, 336 h
How it was run: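 Rats, 30 in total, randomised into three groups. Each received a single oral dose of 60, 250 or 1000 mg/kg on day 1. Poisoning symptoms, mortality, behaviour, water and food consumption and body weight monitored immediately and over 2 weeks.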

[22] = target: Voltage-gated inwardly rectifying potassium channel KCNH2 (Homo sapiens, UniProt Q12809); experiment: Inhibition of human ERG expressed in CHO cells at -80 mV holding potential after 3 mins by QPatch test; assay type: cell-based
Sequence of Voltage-gated inwardly rectifying potassium channel KCNH2 (Q12809 whole entry): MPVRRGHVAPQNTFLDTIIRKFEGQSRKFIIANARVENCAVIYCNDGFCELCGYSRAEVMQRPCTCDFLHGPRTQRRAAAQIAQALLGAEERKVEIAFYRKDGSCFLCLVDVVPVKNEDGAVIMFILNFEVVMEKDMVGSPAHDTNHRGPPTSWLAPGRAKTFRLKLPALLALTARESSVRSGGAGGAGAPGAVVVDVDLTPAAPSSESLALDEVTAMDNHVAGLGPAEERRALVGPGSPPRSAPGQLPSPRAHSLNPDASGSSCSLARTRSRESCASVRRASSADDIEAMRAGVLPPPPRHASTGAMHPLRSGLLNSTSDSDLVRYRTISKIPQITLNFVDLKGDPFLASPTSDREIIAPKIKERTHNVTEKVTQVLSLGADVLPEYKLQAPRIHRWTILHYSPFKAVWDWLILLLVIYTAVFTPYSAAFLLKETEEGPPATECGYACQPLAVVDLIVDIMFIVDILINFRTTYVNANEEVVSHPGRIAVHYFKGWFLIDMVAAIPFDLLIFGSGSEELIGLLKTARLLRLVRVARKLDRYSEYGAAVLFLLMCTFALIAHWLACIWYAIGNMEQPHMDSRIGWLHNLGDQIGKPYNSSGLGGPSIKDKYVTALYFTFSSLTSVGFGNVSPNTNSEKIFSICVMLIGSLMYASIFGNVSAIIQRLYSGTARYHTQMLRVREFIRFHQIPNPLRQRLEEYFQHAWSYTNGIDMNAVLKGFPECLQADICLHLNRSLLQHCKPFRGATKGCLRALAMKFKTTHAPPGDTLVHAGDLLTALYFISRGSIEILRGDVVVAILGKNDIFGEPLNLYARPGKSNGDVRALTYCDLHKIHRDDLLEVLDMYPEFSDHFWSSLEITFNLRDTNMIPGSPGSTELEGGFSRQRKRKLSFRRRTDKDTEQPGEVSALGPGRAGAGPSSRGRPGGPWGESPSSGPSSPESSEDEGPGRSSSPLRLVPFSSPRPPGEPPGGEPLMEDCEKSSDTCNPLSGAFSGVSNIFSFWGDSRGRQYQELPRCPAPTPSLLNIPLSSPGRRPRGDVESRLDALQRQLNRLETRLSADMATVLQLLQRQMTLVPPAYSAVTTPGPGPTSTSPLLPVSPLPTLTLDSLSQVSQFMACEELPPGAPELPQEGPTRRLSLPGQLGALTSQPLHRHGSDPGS

In the case of CN(C/C=C/c1ccc(-c2ccccc2)cc1)Cc1coc2ccccc12.Cl, the Activity (Staphylococcus aureus [1]) is reported as “Active”, the IC50 [2] is reported as 1 nM and the Activity (Staphylococcus aureus [3]) is reported as “Active”. For the same molecule, the AUC(0-t) at 24 h [4] was 899 ng·h/mL, the survival at 1 µM (Staphylococcus aureus [5]) was 3% and the half-life [6] was 7.61 h. For the same molecule, the Cmax [7] was 130 µg/mL, the solubility at 24 h [8] was 200 µg/mL and the Activity (Staphylococcus aureus [9]) was >83%. For the same molecule, the half-life [10] was 3.35 h, the Activity (Staphylococcus aureus [11]) was “Active” and the Activity (Staphylococcus aureus [12]) was >95%. The Activity (Staphylococcus aureus [13]) was >54.3%, the IC50 [14] was 1.7 nM and the Activity (Staphylococcus aureus [15]) was “inactive”. For the same molecule, the Activity (Staphylococcus aureus [16]) was >95%, the Activity (Staphylococcus aureus [17]) was >99.8% and the Tmax [18] was 2 h. For the same molecule, the CLH (Liver) was 1230 µL/min/mg, the Activity (Staphylococcus aureus [19]) was “Active” and the AUC(0-t) at 24 h [20] was 1070 ng·h/mL. For the same molecule, the bioavailability [21] was 16.3% and the Activity (Rattus norvegicus) was “Non-Toxic”.

With CN(C/C=C/c1ccc(-c2ccccc2)cc1)Cc1cccc2cc[nH]c12.Cl the Activity (Staphylococcus aureus [5]) was “Active”, the solubility at 24 h [8] was 200 µg/mL and the Activity (Staphylococcus aureus [11]) was “inactive”. The Activity (Staphylococcus aureus [12]) was >95%, the Activity (Staphylococcus aureus [16]) was >95% and the IC50 [22] was > 40000 nM. It also gave a CLH (Liver) of 20 µL/min/mg.
